Results taken from ChEMBL document CHEMBL3585281, “Antibacterial Labdane Diterpenoids from Vitex vestita” (2015).
Values after ≈ are worked out from the molar mass of the structure shown.

Columns and labels:
Assay type in all cases: functional
Bacillus cereus [1] = assay: Antibacterial activity against Bacillus cereus CIP 6624 after 18 hrs by agar dilution method; details: CIP 6624, 18 h
How it was run: (§1)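 Agar-dilution MIC against Gram-positive strains. Compounds in DMSO, geometric dilutions giving final 100−0.75 mg/L in Mueller Hinton agar. Strains grown 18 h at 37 °C in trypticase soy broth, diluted in sterile water, spotted by Steers inoculator (about 1000 UFC/spot). Plates incubated 18 h at 37 °C; DMSO blank; ofloxacin positive control. MIC = lowest concentration with no visible growth.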

Bacillus cereus [2] = assay: Antibacterial activity against Bacillus cereus N190 after 18 hrs by agar dilution method; details: N190, 18 h; how it was run: as §1
Bacillus cereus [3] = assay: Antibacterial activity against Bacillus cereus N258 after 18 hrs by agar dilution method; details: N258, 18 h; how it was run: as §1
Bacillus cereus [4] = assay: Antibacterial activity against Bacillus cereus N349 after 18 hrs by agar dilution method; details: N349, 18 h; how it was run: as §1
Bacillus spizizenii = assay: Antibacterial activity against Bacillus subtilis ATCC 6633 after 18 hrs by agar dilution method; details: ATCC 6633, 18 h; how it was run: as §1
Corynebacterium striatum = assay: Antibacterial activity against Corynebacterium striatum N840 after 18 hrs by agar dilution method; details: N840, 18 h; how it was run: as §1
Enterococcus avium = assay: Antibacterial activity against Enterococcus avium CIP 104053 after 18 hrs by agar dilution method; details: CIP 104053, 18 h; how it was run: as §1
[5] = tested on: Enterococcus casseliflavus; assay: Antibacterial activity against Enterococcus casseliflavus N487 after 18 hrs by agar dilution method; details: N487, 18 h; how it was run: as §1
[6] = tested on: Enterococcus casseliflavus; assay: Antibacterial activity against Enterococcus casseliflavus CIP 103018 after 18 hrs by agar dilution method; details: CIP 103018, 18 h; how it was run: as §1
Enterococcus durans = assay: Antibacterial activity against Enterococcus durans CIP 104999 after 18 hrs by agar dilution method; details: CIP 104999, 18 h; how it was run: as §1
Enterococcus faecalis [7] = assay: Antibacterial activity against Enterococcus faecalis CIP 103214 after 18 hrs by agar dilution method; details: CIP 103214, 18 h; how it was run: as §1
Enterococcus faecalis [8] = assay: Antibacterial activity against Enterococcus faecalis CIP 104676 after 18 hrs by agar dilution method; details: CIP 104676, 18 h; how it was run: as §1
Enterococcus faecalis [9] = assay: Antibacterial activity against Enterococcus faecalis N491 after 18 hrs by agar dilution method; details: N491, 18 h; how it was run: as §1
Enterococcus faecalis [10] = assay: Antibacterial activity against Enterococcus faecalis N518 after 18 hrs by agar dilution method; details: N518, 18 h; how it was run: as §1
Enterococcus faecalis [11] = assay: Antibacterial activity against Enterococcus faecalis N520 after 18 hrs by agar dilution method; details: N520, 18 h; how it was run: as §1
Enterococcus faecium [12] = assay: Antibacterial activity against Enterococcus faecium CIP 103014 after 18 hrs by agar dilution method; details: CIP 103014, 18 h; how it was run: as §1
Enterococcus faecium [13] = assay: Antibacterial activity against Enterococcus faecium CIP 107387 after 18 hrs by agar dilution method; details: CIP 107387, 18 h; how it was run: as §1
Enterococcus faecium [14] = assay: Antibacterial activity against Enterococcus faecium N490 after 18 hrs by agar dilution method; details: N490, 18 h; how it was run: as §1
Enterococcus faecium [15] = assay: Antibacterial activity against Enterococcus faecium N507 after 18 hrs by agar dilution method; details: N507, 18 h; how it was run: as §1
Enterococcus faecium [16] = assay: Antibacterial activity against Enterococcus faecium N733 after 18 hrs by agar dilution method; details: N733, 18 h; how it was run: as §1
Enterococcus faecium [17] = assay: Antibacterial activity against Enterococcus faecium N823 after 18 hrs by agar dilution method; details: N823, 18 h; how it was run: as §1
Enterococcus gallinarum [18] = assay: Antibacterial activity against Enterococcus gallinarum CIP 105985 after 18 hrs by agar dilution method; details: CIP 105985, 18 h; how it was run: as §1
Enterococcus gallinarum [19] = assay: Antibacterial activity against Enterococcus gallinarum N489 after 18 hrs by agar dilution method; details: N489, 18 h; how it was run: as §1
Enterococcus gallinarum [20] = assay: Antibacterial activity against Enterococcus gallinarum N492 after 18 hrs by agar dilution method; details: N492, 18 h; how it was run: as §1
Enterococcus hirae = assay: Antibacterial activity against Enterococcus hirae CIP 5855 after 18 hrs by agar dilution method; details: CIP 5855, 18 h; how it was run: as §1
Listeria innocua = assay: Antibacterial activity against Listeria innocua E044 after 18 hrs by agar dilution method; details: E044, 18 h; how it was run: as §1
Listeria monocytogenes [21] = assay: Antibacterial activity against Listeria monocytogenes CIP 103575 after 18 hrs by agar dilution method; details: CIP 103575, 18 h; how it was run: as §1
Listeria monocytogenes [22] = assay: Antibacterial activity against Listeria monocytogenes N783 after 18 hrs by agar dilution method; details: N783, 18 h; how it was run: as §1
Listeria monocytogenes [23] = assay: Antibacterial activity against Listeria monocytogenes N836 after 18 hrs by agar dilution method; details: N836, 18 h; how it was run: as §1
Listeria monocytogenes [24] = assay: Antibacterial activity against Listeria monocytogenes N851 after 18 hrs by agar dilution method; details: N851, 18 h; how it was run: as §1
Staphylococcus aureus [25] = assay: Antibacterial activity against Staphylococcus aureus ATCC 25923 after 18 hrs by agar dilution method; details: ATCC 25923, 18 h; how it was run: as §1
Staphylococcus aureus [26] = assay: Antibacterial activity against Staphylococcus aureus ATCC 9144 oxford after 18 hrs by agar dilution method; how it was run: as §1
Staphylococcus aureus [27] = assay: Antibacterial activity against Staphylococcus aureus CIP 483 after 18 hrs by agar dilution method; details: CIP 483, 18 h; how it was run: as §1
Staphylococcus aureus [28] = assay: Antibacterial activity against Staphylococcus aureus CIP 53154 after 18 hrs by agar dilution method; details: CIP 53154, 18 h; how it was run: as §1
Staphylococcus aureus [29] = assay: Antibacterial activity against Staphylococcus aureus CIP 53156 after 18 hrs by agar dilution method; details: CIP 53156, 18 h; how it was run: as §1
Staphylococcus aureus [30] = assay: Antibacterial activity against Staphylococcus aureus CIP 5710 after 18 hrs by agar dilution method; details: CIP 5710, 18 h; how it was run: as §1
Staphylococcus aureus [31] = assay: Antibacterial activity against Staphylococcus aureus CIP 7625 after 18 hrs by agar dilution method; details: CIP 7625, 18 h; how it was run: as §1
Staphylococcus aureus [32] = assay: Antibacterial activity against Staphylococcus aureus CRBIP 2121 after 18 hrs by agar dilution method; details: CRBIP 2121, 18 h; how it was run: as §1
[33] = tested on: Staphylococcus epidermidis; assay: Antibacterial activity against Staphylococcus epidermidis CIP 53124 after 18 hrs by agar dilution method; details: CIP 53124, 18 h; how it was run: as §1
[34] = tested on: Staphylococcus haemolyticus; assay: Antibacterial activity against Staphylococcus haemolyticus CIP 8156 after 18 hrs by agar dilution method; details: CIP 8156, 18 h; how it was run: as §1
[35] = tested on: Staphylococcus intermedius; assay: Antibacterial activity against Staphylococcus intermedius N987 after 18 hrs by agar dilution method; details: N987, 18 h; how it was run: as §1
[36] = tested on: Staphylococcus lugdunensis; assay: Antibacterial activity against Staphylococcus lugdunensis ATCC 43809 after 18 hrs by agar dilution method; details: ATCC 43809, 18 h; how it was run: as §1
[37] = tested on: Staphylococcus saprophyticus; assay: Antibacterial activity against Staphylococcus saprophyticus CIP 76125 after 18 hrs by agar dilution method; details: CIP 76125, 18 h; how it was run: as §1
[38] = tested on: Staphylococcus saprophyticus; assay: Antibacterial activity against Staphylococcus saprophyticus E260 after 18 hrs by agar dilution method; details: E260, 18 h; how it was run: as §1
Mammaliicoccus sciuri = assay: Antibacterial activity against Staphylococcus sciuri N993 after 18 hrs by agar dilution method; details: N993, 18 h; how it was run: as §1
Streptococcus agalactiae = assay: Antibacterial activity against Streptococcus agalactiae CIP 103227 after 18 hrs by agar dilution method; details: ATCC 13813, 18 h; how it was run: as §1
MRC5 [39] = assay: Cytotoxicity against human MRC5 cells assessed as growth inhibition at 10^-5 M after 72 hrs by MTS assay relative to control; details: MRC5, 72 h, read-out: GI
How it was run: (§2)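 Cells from ATCC; HCT-116 grown in RPMI 1640 and MRC5 in DMEM, each with 10% FCS and 1% glutamine, 37 °C, 5% CO2. Seeded at 2.5 × 10^3 cells/well, cultured 24 h, then exposed to compounds at 1 and 10 μM final for 72 h. MTS read-out, absorbance 490 nm; percent index from treated/control OD490 × 100, three experiments.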

MRC5 [40] = assay: Cytotoxicity against human MRC5 cells assessed as growth inhibition at 10^-6 M after 72 hrs by MTS assay relative to control; details: MRC5, 72 h, read-out: GI; how it was run: as §2
HCT-116 [41] = assay: Cytotoxicity against human HCT116 cells assessed as growth inhibition at 10^-5 M after 72 hrs by MTS assay relative to control; details: HCT-116, 72 h, read-out: GI; how it was run: as §2
HCT-116 [42] = assay: Cytotoxicity against human HCT116 cells assessed as growth inhibition at 10^-6 M after 72 hrs by MTS assay relative to control; details: HCT-116, 72 h, read-out: GI; how it was run: as §2

For `C=C1CC[C@H]2C(C)(C)CCC[C@]2(C)[C@H]1C[C@@H](O)C1=CC(=O)OC1`, the MIC (Bacillus cereus [1]) was ≤ 188 µM, the MIC (Bacillus cereus [2]) was ≤ 188 µM and the MIC (Bacillus cereus [3]) was ≤ 188 µM. The MIC (Bacillus cereus [4]) was ≤ 188 µM, the MIC (Bacillus spizizenii) was > 188 µM and the MIC (Corynebacterium striatum) was > 188 µM. For the same compound, the MIC (Enterococcus avium) was > 188 µM, the MIC [5] was > 188 µM and the MIC [6] was > 188 µM. For the same compound, the MIC (Enterococcus durans) was 50 µM (≈ 15.9 µg/mL), the MIC (Enterococcus faecalis [7]) was 50 µM (≈ 15.9 µg/mL) and the MIC (Enterococcus faecalis [8]) was 50 µM (≈ 15.9 µg/mL). For the same compound, the MIC (Enterococcus faecalis [9]) was 50 µM (≈ 15.9 µg/mL), the MIC (Enterococcus faecalis [10]) was 50 µM (≈ 15.9 µg/mL) and the MIC (Enterococcus faecalis [11]) was 50 µM (≈ 15.9 µg/mL). The MIC (Enterococcus faecium [12]) was > 188 µM, the MIC (Enterococcus faecium [13]) was > 188 µM and the MIC (Enterococcus faecium [14]) was ≤ 188 µM. For the same compound, the MIC (Enterococcus faecium [15]) was 50 µM (≈ 15.9 µg/mL), the MIC (Enterococcus faecium [16]) was 50 µM (≈ 15.9 µg/mL) and the MIC (Enterococcus faecium [17]) was 50 µM (≈ 15.9 µg/mL). The MIC (Enterococcus gallinarum [18]) was > 188 µM, the MIC (Enterococcus gallinarum [19]) was > 188 µM and the MIC (Enterococcus gallinarum [20]) was > 188 µM. For the same compound, the MIC (Enterococcus hirae) was > 188 µM, the MIC (Listeria innocua) was > 188 µM and the MIC (Listeria monocytogenes [21]) was > 188 µM. For the same compound, the MIC (Listeria monocytogenes [22]) was > 188 µM, the MIC (Listeria monocytogenes [23]) was > 188 µM and the MIC (Listeria monocytogenes [24]) was > 188 µM. The MIC (Staphylococcus aureus [25]) was > 188 µM, the MIC (Staphylococcus aureus [26]) was > 188 µM and the MIC (Staphylococcus aureus [27]) was > 188 µM. The MIC (Staphylococcus aureus [28]) was > 188 µM, the MIC (Staphylococcus aureus [29]) was > 188 µM and the MIC (Staphylococcus aureus [30]) was > 188 µM. The MIC (Staphylococcus aureus [31]) was > 188 µM, the MIC (Staphylococcus aureus [32]) was > 188 µM and the MIC [33] was > 188 µM. The MIC [34] was > 188 µM, the MIC [35] was > 188 µM and the MIC [36] was > 188 µM. For the same compound, the MIC [37] was > 188 µM, the MIC [38] was > 188 µM and the MIC (Mammaliicoccus sciuri) was > 188 µM. For the same compound, the MIC (Streptococcus agalactiae) was 50 µM (≈ 15.9 µg/mL), the inhibition of growth at 10 µM (MRC5 [39]) was 86% and the inhibition of growth at 1 µM (MRC5 [40]) was 34%. It also gave an inhibition of growth at 10 µM (HCT-116 [41]) of 68% and an inhibition of growth at 1 µM (HCT-116 [42]) of 3%.
